# Measured values taken from paper PMC9055986 (RSC Advances, 2020).
# What was measured:
# [1] = molecular target: PARP-1 (Homo sapiens, UniProt P09874); test: In vitro PARP-1 inhibitory assay; format: biochemical; conditions: IC50 (nM), in vitro inhibitory activity against PARP-1; mean ± S.E.M., n = 3
# [2] = tested on: MCF-7 cells; test: Cell cycle analysis; format: cell-based; conditions: for cell cycle arrest: MCF-7 cell line, in words; for DNA content% % G0–G1 / DNA content% % G2–M / DNA content% % Pre G1 / DNA content% % S: MCF-7 cells, 10 μg mL^−1, 24 h
# [3] = tested on: MCF-7 cells; test: Annexin V-FITC apoptosis assay; format: cell-based; conditions: 2.5 μM, 24 h, Annexin V and PI double staining
# How it was run: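 MCF-7 cells exposed to test compound (2.5 μM) for 24 h, then double-stained with Annexin V-FITC and propidium iodide. Stained cells were detected by flow cytometry, and the percentage of apoptotic cells was determined.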
# Sequence of PARP-1 (P09874 whole entry): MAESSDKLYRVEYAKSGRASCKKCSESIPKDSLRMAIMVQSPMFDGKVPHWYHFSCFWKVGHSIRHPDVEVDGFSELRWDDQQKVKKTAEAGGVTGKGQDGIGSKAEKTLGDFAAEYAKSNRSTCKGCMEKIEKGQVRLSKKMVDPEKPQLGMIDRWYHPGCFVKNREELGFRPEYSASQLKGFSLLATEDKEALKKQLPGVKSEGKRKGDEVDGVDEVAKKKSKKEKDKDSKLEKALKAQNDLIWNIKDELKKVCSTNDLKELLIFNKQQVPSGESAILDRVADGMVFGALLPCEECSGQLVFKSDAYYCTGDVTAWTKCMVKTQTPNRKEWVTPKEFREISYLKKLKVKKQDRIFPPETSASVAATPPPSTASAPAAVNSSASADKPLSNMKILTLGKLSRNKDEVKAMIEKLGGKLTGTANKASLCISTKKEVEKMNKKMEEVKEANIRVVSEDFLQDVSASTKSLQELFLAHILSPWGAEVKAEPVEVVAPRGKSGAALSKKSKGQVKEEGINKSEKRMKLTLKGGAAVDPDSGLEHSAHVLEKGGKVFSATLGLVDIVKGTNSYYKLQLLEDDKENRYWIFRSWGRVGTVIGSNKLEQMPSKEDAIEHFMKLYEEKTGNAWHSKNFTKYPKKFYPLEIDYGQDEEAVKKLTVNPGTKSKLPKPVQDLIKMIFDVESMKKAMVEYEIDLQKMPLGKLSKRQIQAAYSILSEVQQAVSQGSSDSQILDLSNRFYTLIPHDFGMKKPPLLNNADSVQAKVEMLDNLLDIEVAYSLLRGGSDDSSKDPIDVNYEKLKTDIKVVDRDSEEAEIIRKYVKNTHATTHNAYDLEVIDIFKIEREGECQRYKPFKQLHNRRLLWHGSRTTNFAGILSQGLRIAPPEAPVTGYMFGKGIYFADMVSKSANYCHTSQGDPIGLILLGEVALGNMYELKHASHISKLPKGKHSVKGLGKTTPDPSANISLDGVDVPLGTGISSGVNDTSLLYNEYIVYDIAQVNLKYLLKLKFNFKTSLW
Structure (SMILES),IC50 [1] [nM],cell cycle arrest [2],DNA content% % G0–G1 [2] [%],DNA content% % G2–M [2] [%],DNA content% % Pre G1 [2] [%],DNA content% % S [2] [%],Apoptosis Total [3] [%]
"COC(=O)c1ccc(NC(=O)Cn2c(=S)n(-c3ccccc3)c(=O)c3ccccc32)cc1 [Compound 6a, Methyl 4-(2-(4-oxo-3-phenyl-2-thioxo-3,4-dihydroquinazolin-1(2H)-yl)acetamido)benzoate]",56 ± 2.95,,,,,,
"CC(=O)c1ccc(NC(=O)Cn2c(=S)n(-c3ccccc3)c(=O)c3ccccc32)cc1 [Compound 6b, N-(4-Acetylphenyl)-2-(4-oxo-3-phenyl-2-thioxo-3,4-dihydroquinazolin-1(2H)-yl)acetamide]",64.7 ± 3.38,,,,,,
"COc1ccc(-c2cc(-c3ccc(NC(=O)CSc4nc5ccccc5c(=O)n4-c4ccccc4)cc3)nc(N)c2C#N)cc1 [Compound 8a, N-(4-(6-Amino-5-cyano-4-(4-methoxyphenyl)pyridin-2-yl)phenyl)-2-((4-oxo-3-phenyl-3,4-dihydroquinazolin-2-yl)thio)acetamide]",32.5 ± 2.64,,,,,,
"COC(=O)c1ccc(NC(=O)CNNc2nc3ccccc3c(=O)n2-c2ccccc2)cc1 [Compound 12a, Methyl 4-(2-(2-(4-oxo-3-phenyl-3,4-dihydroquinazolin-2-yl)hydrazinyl)acetamido)benzoate]",39.1 ± 3.89,cell growth arrest at the G2/M phase,38.51,38.06,26.55,23.43,
"NS(=O)(=O)c1ccc(NC(=O)CNNc2nc3ccccc3c(=O)n2-c2ccccc2)cc1 [Compound 12c, 2-(2-(4-Oxo-3-phenyl-3,4-dihydroquinazolin-2-yl)hydrazinyl)-N-(4-sulfamoylphenyl)-acetamide]",27.9 ± 3.45,cell growth arrest at the G2/M phase,43.28,23.49,19.31,33.23,
"O=c1c2ccccc2nc(NN=Cc2ccc(O)cc2)n1-c1ccccc1 [Compound 13b, 2-(2-(4-Hydroxybenzylidene)hydrazinyl)-3-phenylquinazolin-4(3H)-one]",44.2 ± 3.12,,,,,,
"COc1ccccc1C=NNc1nc2ccccc2c(=O)n1-c1ccccc1 [Compound 13c, 2-(2-(2-Methoxybenzylidene)hydrazinyl)-3-phenylquinazolin-4(3H)-one]",45.6 ± 2.86,,,,,,
"CN[C@@H]1C[C@H]2O[C@@](C)([C@@H]1OC)n1c3ccccc3c3c4c(c5c6ccccc6n2c5c31)C(=O)NC4 [Stauroporine, reference compound]",,,37.19,36.59,,26.22,31.74
